Converted amounts (≈) assume the structure as drawn.
Legend:
[1] = Cytotoxicity, sulforhodamine B; assay type: cell-based; details: human, MDA-MB-231 cells
Outline: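 MDA-MB-231 cells (DMEM high glucose, 10% FBS, antibiotic/antimycotic) plated at 5,000 cells/well and left to adhere overnight at normoxia. Pre-incubated 1 h with titrated test compound, then cultured at normoxia (21% O2, 5% CO2) or hypoxia (1% O2, 5% CO2). SRB stain after 96 h, OD read at 540 nm. IC50 given as mean±SEM, n=3.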

[2] = tested on: PHD3; assay: Quantitative real-time PCR, PHD3 mRNA in MDA-MB-231 cells; assay type: cell-based; details: 10 μM, 8 h, normalized to Cyclophilin A, n=3
Outline: (§1)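 MDA-MB-231 cells seeded at 3.5×10^5/well in six-well plates overnight. Treated 8 h with 10 μM test compound in medium under hypoxia (1% O2) or normoxia; controls got medium with […] DMSO. Total RNA isolated and reverse-transcribed. SYBR Green qPCR run with 40 ng cDNA/well, normalised to Cyclophilin A, n=3.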

[3] = tested on: HIF1A; assay: Quantitative real-time PCR, HIF1A mRNA in MDA-MB-231 cells; assay type: cell-based; details: 10 μM, 8 h, normalized to Cyclophilin A, n=3
Outline: as §1

[4] = tested on: HIF-1α; assay: Western blot of HIF-1α protein expression in MDA-MB-231 cells; assay type: cell-based; details: hypoxic conditions (1% oxygen)
[5] = tested on: VEGF; assay: Quantitative real-time PCR, VEGF mRNA in MDA-MB-231 cells; assay type: cell-based; details: 10 μM, 8 h, normalized to Cyclophilin A, n=3
Outline: as §1

[6] = Aqueous solubility, miniaturized shake-flask with LC-MS/MS; assay type: physicochemical; details: for Solubility: room temperature
Outline: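 Test compound (1.0 mg) shaken in 1 mL water or pH 7.0 phosphate buffer for 24 h at 450 rpm, room temperature. Suspension spun at 10,000 RPM for 15 min. Supernatant quantified by ESI LC-MS/MS on a PFP column using a 0.1% formic acid/MeOH gradient at 0.4 mL/min.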

SMILES	IC50 at 96 h [1]	PHD3 mRNA level (qPCR) ([2]; hypoxia (1% oxygen))	PHD3 mRNA level (qPCR) ([2]; normoxia)	HIF1A expression (qPCR) ([3]; hypoxia (1% oxygen))	HIF1A expression level (qPCR) ([3]; normoxia)	HIF-1α protein accumulation under hypoxic stress (western blot) [4]	VEGF expression (qPCR) ([5]; hypoxia (1% oxygen))	VEGF expression level (qPCR) ([5]; normoxia)	Solubility ([6]; Buffer pH 7.0, 24 h shaking)	Solubility ([6]; Water, 24 h shaking)	Aqueous solubility ([6]; buffer pH 7.0)	Aqueous solubility ([6]; water)
C[C@H]1O[C@@H](O[C@H]2[C@@H](O)C[C@H](O[C@H]3[C@@H](O)C[C@H](O[C@H]4CC[C@@]5(C)[C@H](CC[C@@H]6[C@@H]5C[C@@H](O)[C@]5(C)[C@@H](C7=CC(=O)OC7)CC[C@]65O)C4)O[C@@H]3C)O[C@@H]2C)C[C@H](O)[C@@H]1O [Digoxin]	250 ± 50 nM	–	–	–	–	–	–	–	–	–	–	–
CC(=O)O[C@@]12CO[C@@H]1C[C@H](O)[C@@]1(C)C(=O)[C@H](O)C3=C(C)[C@@H](OC(=O)[C@H](O)[C@@H](NC(=O)OC(C)(C)C)c4ccccc4)C[C@@](O)([C@@H](OC(=O)c4ccccc4)[C@H]21)C3(C)C [Docetaxel]	< 5 nM	–	–	–	–	–	–	–	–	–	–	–
OCc1ccc(-c2nn(Cc3ccccc3)c3ccccc23)o1 [YC-1, 3-(5′-hydroxymethyl-2′-furyl)-1-benzyl indazole]	–	insignificant	enhancement of PHD3 mRNA levels	remained repressed	significantly reduced	not inhibited	remained repressed	significantly reduced	0.94 µg/mL (≈ 3.09 µM)	1.241 µg/mL (≈ 4.08 µM)	0.9 µg/mL	1.2 µg/mL
